“And” between values parts separate entries of the source, which are not always exact repeats. Equal values may be shown once.
Columns and labels:
Rattus norvegicus [1] = assay: Compound was evaluated for the lipid soluble radioactivity extracted from rat liver at 24 hr after intravenous administration.; type: functional
Summary of the method: (§1)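 Liver and plasma taken 0.5 or 24 h after iv dosing of 125I-labeled compound in rats (n = 3-5). Extracted by a modified Folch procedure; value is % lipid (CHCl3/MeOH)-extractable radioactivity ± SEM. Extracts run on TLC in hexane/ethyl acetate 5:2 against unlabeled standard, then 1-cm strips counted to give % parent compound.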

Rattus norvegicus [2] = assay: Liver radioactivity after iv administration of compound (5 min) in rats; type: functional, organism-based
Summary of the method: (§2)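 Rats (3-5 per time point) dosed iv with about 5-30 μCi (9-83 μg) of 125I-labeled compound in saline containing Tween-20. Killed by exsanguination under ether at 5 min, 30 min or 24 h. Liver removed, minced, blotted and counted. Values are % administered dose per organ, based on each animal's actual liver weight, ± SEM.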

Rattus norvegicus [3] = assay: Biodistribution in Rat blood after 5 minutes of iv administration; type: ADME, organism-based; conditions: in vivo
Summary of the method: (§3)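 125I-labeled compound solubilized in normal saline with Tween-20 and given iv to rats, about 5-30 μCi (9-83 μg) per animal. Three to five rats per time point. Rats killed by exsanguination under ether anesthesia at 5 min, 30 min or 24 h. Organs minced, blotted free of blood and counted for radioiodine. Lines with "per g" are % administered dose per gram ± SEM.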

Rattus norvegicus [4] = assay: Biodistribution in Rat blood after 24 hours of iv administration; type: ADME, organism-based; conditions: in vivo; summary of the method: as §3
Rattus norvegicus [5] = assay: Biodistribution in Rat heart after 24 hours of iv administration; type: ADME, organism-based; conditions: in vivo; summary of the method: as §3
Rattus norvegicus [6] = assay: Biodistribution in Rat lung after 24 hours of iv administration; type: ADME, organism-based; conditions: in vivo; summary of the method: as §3
Rattus norvegicus [7] = assay: Biodistribution in Rat heart after 30 minutes of iv administration; type: ADME, organism-based; conditions: in vivo, 0.5 h; summary of the method: as §3
Rattus norvegicus [8] = assay: Compound was evaluated for the lipid soluble radioactivity extracted from rat plasma at 0.5 hr after intravenous administration.; type: functional; summary of the method: as §1
Rattus norvegicus [9] = assay: Biodistribution in Rat blood after 30 minutes of iv administration; type: ADME, organism-based; conditions: in vivo, 0.5 h; summary of the method: as §3
Rattus norvegicus [10] = assay: Liver radioactivity after iv administration of compound (24 h) in rats; type: functional, organism-based; summary of the method: as §2
Rattus norvegicus [11] = assay: Biodistribution in Rat lung after 30 minutes of iv administration; type: ADME, organism-based; conditions: in vivo, 0.5 h; summary of the method: as §3
Rattus norvegicus [12] = assay: Compound (125I labeled) was evaluated for the total radioactivity in albumin 5 min after intravenous administration.; type: functional; set-up: concentration or dose not given beside the values
Summary of the method: (§4)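 Rat plasma taken 5 or 30 min after iv dosing of 125I-labeled compound (saline/Tween-20) and run on polyacrylamide gel electrophoresis. Gels sectioned and each section gamma-counted. Radioactivity in each band (stacking gel, lipoproteins, albumin, below-albumin) is given as % of total radioactivity applied to the gel.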

Rattus norvegicus [13] = assay: Biodistribution in Rat lung after 5 minutes of iv administration; type: ADME, organism-based; conditions: in vivo; summary of the method: as §3
Rattus norvegicus [14] = assay: Evaluated for the total radioactivity in below albumin at 30 min after intravenous administration.; type: functional; summary of the method: as §4
Rattus norvegicus [15] = assay: Compound (125I labeled) was evaluated for the total radioactivity in stacking gel 5 min after intravenous administration.; type: functional; summary of the method: as §4
Rattus norvegicus [16] = assay: Compound (125I labeled) was evaluated for the total radioactivity in high-density lipoprotein, at 30 min after intravenous administration.; type: functional; summary of the method: as §4
Rattus norvegicus [17] = assay: Liver radioactivity after iv administration of compound (30 min) in rats; type: functional, organism-based; summary of the method: as §2
Rattus norvegicus [18] = assay: Biodistribution in Rat heart after 5 minutes of iv administration; type: ADME, organism-based; conditions: in vivo; summary of the method: as §3
Rattus norvegicus [19] = assay: Compound (125I labeled) was evaluated for the total radioactivity in stacking gel at 30 min after intravenous administration.; type: functional; summary of the method: as §4
Rattus norvegicus [20] = assay: Compound was evaluated for the lipid soluble radioactivity extracted from rat liver at 0.5 hr after intravenous administration.; type: functional; summary of the method: as §1
Rattus norvegicus [21] = assay: Biodistribution in Rat liver after 5 minutes of iv administration; type: ADME, organism-based; conditions: in vivo; summary of the method: as §3
Rattus norvegicus [22] = assay: Compound (125I labeled) was evaluated for the total radioactivity in low-density lipoprotein, at 30 min after intravenous administration.; type: functional; summary of the method: as §4
Rattus norvegicus [23] = assay: Compound (125I labeled) was evaluated for the total radioactivity in high-density lipoprotein 5 min after intravenous administration.; type: functional; summary of the method: as §4
Rattus norvegicus [24] = assay: Compound (125I labeled) was evaluated for the total radioactivity in low-density lipoprotein 5 min after intravenous administration.; type: functional; set-up: concentration or dose not given beside the values; summary of the method: as §4
Rattus norvegicus [25] = assay: (§5) Biodistribution in Rat liver after 30 minutes of iv administration; type: ADME, organism-based; conditions: in vivo, 0.5 h; summary of the method: as §3
Rattus norvegicus [26] = assay: Compound (125I labeled) was evaluated for the total radioactivity in albumin at 30 min after intravenous administration.; type: functional; set-up: concentration or dose not given beside the values; summary of the method: as §4
Rattus norvegicus [27] = assay: as §5; type: ADME, organism-based; conditions: in vivo, 0.5 h; summary of the method: as §3; remark: listed apart in the source
Rattus norvegicus [28] = assay: Compound was evaluated for the lipid soluble radioactivity extracted from rat plasma at 24 hr after intravenous administration.; type: functional; summary of the method: as §1
Rattus norvegicus [29] = assay: Biodistribution in Rat liver after 24 hours of iv administration; type: ADME, organism-based; conditions: in vivo; summary of the method: as §3

Compound | Radioactivity (Rattus norvegicus [2]) | Biodistribution (Rattus norvegicus [3]) | Biodistribution (Rattus norvegicus [4]) | Biodistribution (Rattus norvegicus [5]) | Biodistribution (Rattus norvegicus [6]) | Biodistribution (Rattus norvegicus [7]) | Parent compound (Rattus norvegicus [8]) | Biodistribution (Rattus norvegicus [9]) | Biodistribution (Rattus norvegicus [11]) | Total radioactivity (Rattus norvegicus [12]) | Biodistribution (Rattus norvegicus [13]) | Total radioactivity (Rattus norvegicus [15]) | Total radioactivity (Rattus norvegicus [16]) | Radioactivity (Rattus norvegicus [17]) | Biodistribution (Rattus norvegicus [18]) | Total radioactivity (Rattus norvegicus [19]) | Extracted (Rattus norvegicus [20]) | Parent compound (Rattus norvegicus [20]) | Biodistribution (Rattus norvegicus [21]) | Total radioactivity (Rattus norvegicus [22]) | other results
Nc1c(I)cc(I)c(CCC(=O)OCC(COC(=O)CCc2c(I)cc(I)c(N)c2I)OC(=O)CCc2c(I)cc(I)c(N)c2I)c1I | 60.5 | 2.15% | 0.05% | 0.19% | 2.64% | 0.82% | 94.5% | 1.71% | 6.63% | 10.5% | 6.69% | 18.3% | 34.5% | 75.5 | 1.93% | 20.2% | 94.8% | 97.3% | 0.44% and 8.02% | 27.6% | Extracted (Rattus norvegicus [1]): 91.1%; Parent compound (Rattus norvegicus [1]): 96.5%; Extracted (Rattus norvegicus [8]): 89%; Radioactivity (Rattus norvegicus [10]): 86.2; Total radioactivity (Rattus norvegicus [14]): 3.2% and 4.1%; Total radioactivity (Rattus norvegicus [23]): 38.4%; Total radioactivity (Rattus norvegicus [24]): 29.6%; Biodistribution (Rattus norvegicus [25]): 10.38%; Total radioactivity (Rattus norvegicus [26]): 13.8%; Biodistribution (Rattus norvegicus [27]): 10.4%; Extracted (Rattus norvegicus [28]): 83.3%; Parent compound (Rattus norvegicus [28]): 68.2%
CCCCCCCCCCCCCCCC(=O)OC(COC(=O)CCCCCCCCCCCc1c(I)cc(I)c(N)c1I)COC(=O)CCCCCCCCCCCc1c(I)cc(I)c(N)c1I | 43.4 | 2.74% | 0.1% | 0.12% | 0.12% | 1.06% | 11.3% | 1.49% | 0.73% | 14.8% | 1.38% | 61.6% | 25.7% | 30.7 | 1.43% | 8.6% | 64.2% | 28.1% | 0.64% and 5.84% | 12.1% | Extracted (Rattus norvegicus [1]): 81.7%; Parent compound (Rattus norvegicus [1]): 44.9%; Extracted (Rattus norvegicus [8]): 64.6%; Radioactivity (Rattus norvegicus [10]): 7.73; Total radioactivity (Rattus norvegicus [14]): 3.4% and 3.1%; Biodistribution (Rattus norvegicus [29]): 0.14% and 1.06%; Total radioactivity (Rattus norvegicus [23]): 12%; Total radioactivity (Rattus norvegicus [24]): 8.2%; Biodistribution (Rattus norvegicus [25]): 4.24%; Total radioactivity (Rattus norvegicus [26]): 50.7%; Biodistribution (Rattus norvegicus [27]): 4.24%; Extracted (Rattus norvegicus [28]): 52%; Parent compound (Rattus norvegicus [28]): 25.3%
Nc1c(I)cc(I)c(CCCCCCCCCCCC(=O)OCC(COC(=O)CCCCCCCCCCCc2c(I)cc(I)c(N)c2I)OC(=O)CCCCCCCCCCCc2c(I)cc(I)c(N)c2I)c1I | 53.8 | 1.46% | 0.07% | 0.05% | 0.09% | 0.65% | 24.1% | 0.91% | 0.67% | 30.2% | 1.13% | 24.4% | 33.6% | 45.7 | 2.67% | 5.8% | 76.5% | 68.8% | 0.6% and 6.94% | 6.2% | Total radioactivity (Rattus norvegicus [14]): 5.5% and 12.6%; Biodistribution (Rattus norvegicus [29]): 0.1% and 0.71%; Total radioactivity (Rattus norvegicus [23]): 27.2%; Total radioactivity (Rattus norvegicus [24]): 12.7%; Biodistribution (Rattus norvegicus [25]): 5.24%; Total radioactivity (Rattus norvegicus [26]): 40.6%; Biodistribution (Rattus norvegicus [27]): 5.24%
CCCCCCCCCCCCCCCC(=O)OC(COC(=O)CCCCCCCCCCCCCCCCc1c(I)cc(I)c(N)c1I)COC(=O)CCCCCCCCCCCCCCCCc1c(I)cc(I)c(N)c1I | 33.8 | 4.78% | 0.07% | 0.03% | 0.08% | 0.87% | 28.8% | 1.97% | 1.03% | 26.2% | 1.45% | 2.5% | 24.8% | 32.7 | 0.87% | 9.7% | 42.3% | 25.3% | 0.67% and 4.76% | 14.2% | Extracted (Rattus norvegicus [1]): 63.5%; Parent compound (Rattus norvegicus [1]): 17.3%; Extracted (Rattus norvegicus [8]): 70.9%; Radioactivity (Rattus norvegicus [10]): 2.59; Biodistribution (Rattus norvegicus [29]): 0.13% and 0.37%; Total radioactivity (Rattus norvegicus [23]): 34.4%; Total radioactivity (Rattus norvegicus [24]): 32.9%; Biodistribution (Rattus norvegicus [25]): 4.2%; Total radioactivity (Rattus norvegicus [26]): 37.1%; Biodistribution (Rattus norvegicus [27]): 4.2%; Extracted (Rattus norvegicus [28]): 44.1%; Parent compound (Rattus norvegicus [28]): 18%

— ChEMBL document CHEMBL1123382, “Potential tumor- or organ-imaging agents. 27. Polyiodinated 1,3-disubstituted and 1,2,3-trisubstituted triacylglycerols” (J Med Chem, 1986)
